“Also recorded” adds a separate entry of the source. The source made the active and inactive calls.
Tests used:
Homo sapiens = species on record: Homo sapiens; assay: Selectivity ratio, Ki for human CB1 receptor to Ki for human CB2 receptor
How it was run: (§1)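 Ki values are geometric means of at least three separate determinations. Selectivity is expressed as the ratio of the CB1 Ki to the CB2 Ki.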

Cannabinoid receptor 2 [1] = target: T1, Cannabinoid receptor 2 (Homo sapiens, UniProt P34972); assay: Displacement of [3H]CP-55940 from human CB2 receptor expressed in CHO cells; assay type: cell-based; how it was run: as §1
Cannabinoid receptor 1 = Cannabinoid receptor 1 (Homo sapiens, UniProt P21554); assay: Displacement of [3H]CP-55940 from human CB1 receptor expressed in CHO cells; assay type: cell-based; how it was run: as §1
[2] = Metabolic stability in human liver microsomes after 30 mins; assay type: ADME, Microsome; conditions: read-out: Stability
How it was run: (§2)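 Compounds incubated with liver microsomes for 30 min. Read-out is percent of parent compound remaining.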

[3] = Metabolic stability in rat liver microsomes after 30 mins; assay type: ADME, Microsome; conditions: read-out: Stability; how it was run: as §2
Cannabinoid receptor 2 [4] = target: T1, Cannabinoid receptor 2; assay: Agonist activity at human CB2 receptor expressed in CHO cells by [35S]GTPgammaS binding assay; assay type: functional, cell-based
How it was run: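 [35S]GTPγS binding with membranes from transfected CHO cells expressing CB2. EC50 values are geometric means of at least three separate determinations.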

Mus musculus [5] = assay: Toxicity in mouse hind paw incision model assessed as behavioral effects at 3 mg/kg, ip; assay type: organism-based; design: dose 3 mg/kg, route intraperitoneal; conditions: in vivo
Mus musculus [6] = assay: Antiallodynic activity in mouse hind paw incision model of post-operative pain assessed as hind paw withdrawal threshold at 3 mg/kg, ip; assay type: functional, organism-based; design: dose 3 mg/kg
Mus musculus [7] = assay: Toxicity in mouse hind paw incision model assessed as behavioral effects at 10 mg/kg, ip; assay type: organism-based; design: dose 10 mg/kg, route intraperitoneal; conditions: in vivo
Mus musculus [8] = assay: Antiallodynic activity in po dosed mouse hind paw incision model of post-operative pain assessed as hind paw withdrawal threshold; assay type: functional, organism-based
Mus musculus [9] = assay: Antiallodynic activity in mouse hind paw incision model of post-operative pain assessed as hind paw withdrawal threshold at 10 mg/kg, ip; assay type: functional, organism-based; design: dose 10 mg/kg

T1 sequence (P34972 whole entry): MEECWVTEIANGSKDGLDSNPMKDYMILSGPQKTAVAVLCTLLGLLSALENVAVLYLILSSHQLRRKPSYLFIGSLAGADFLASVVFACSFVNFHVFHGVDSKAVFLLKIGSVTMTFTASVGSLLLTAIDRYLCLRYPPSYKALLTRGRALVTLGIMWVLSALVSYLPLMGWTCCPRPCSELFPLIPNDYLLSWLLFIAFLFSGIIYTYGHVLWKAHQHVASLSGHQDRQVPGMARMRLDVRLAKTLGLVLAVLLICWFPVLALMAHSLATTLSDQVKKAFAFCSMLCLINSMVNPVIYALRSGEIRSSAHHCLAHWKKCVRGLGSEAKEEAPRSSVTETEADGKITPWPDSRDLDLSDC
Chain of Cannabinoid receptor 1 (P21554 whole entry): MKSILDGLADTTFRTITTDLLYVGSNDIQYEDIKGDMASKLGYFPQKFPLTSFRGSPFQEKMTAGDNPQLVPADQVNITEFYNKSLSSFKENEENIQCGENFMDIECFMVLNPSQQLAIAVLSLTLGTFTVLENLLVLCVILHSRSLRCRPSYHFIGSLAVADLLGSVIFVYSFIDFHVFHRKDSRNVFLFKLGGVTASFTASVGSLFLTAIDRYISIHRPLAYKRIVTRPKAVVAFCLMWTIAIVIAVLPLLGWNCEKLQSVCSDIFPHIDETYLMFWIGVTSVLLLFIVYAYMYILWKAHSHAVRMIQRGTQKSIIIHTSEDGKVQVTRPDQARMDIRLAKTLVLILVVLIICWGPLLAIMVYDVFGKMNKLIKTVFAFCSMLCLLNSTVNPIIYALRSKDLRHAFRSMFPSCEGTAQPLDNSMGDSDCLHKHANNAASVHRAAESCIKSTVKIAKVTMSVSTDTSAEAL

Row | SMILES | Ratio Ki (Homo sapiens) | Ki (Cannabinoid receptor 2 [1]) [nM] | Ki (Cannabinoid receptor 1) [nM] | remaining at 0.5 h [2] [%] | remaining at 0.5 h [3] [%] | EC50 (Cannabinoid receptor 2 [4]) [nM] | Activity (Mus musculus [5]) | Activity (Cannabinoid receptor 1) [%] | Activity (Mus musculus [6]) | Activity (Mus musculus [7]) | Activity (Mus musculus [8]) | Activity (Mus musculus [9])
1 | Cc1ccc(C(=O)NC2C(C)(C)[C@@H]3CC[C@@]2(C)C3)cc1CCC(=O)N1CCOCC1 (some centres not stated) | 20 | 83 | 1700 |  |  |  |  |  |  |  |  | 
2 | Cc1ccc(NC(=O)C2CCCCC2C)cc1CN1CCOCC1 (configuration not stated) | 23 | 70 | 1600 | 38 | 2.2 | 76 |  |  |  |  |  | 
3 | CC(C(=O)Nc1ccc2c(c1)C(N1CCOCC1)CCC2)(C(F)(F)F)C(F)(F)F (single isomer, unassigned; enantiomer 2) |  | 120 | > 5000 |  |  | 72 |  |  |  |  |  | 
4 | CN1CC[C@]23c4c5ccc(O)c4O[C@H]2[C@@H](O)C=C[C@H]3[C@H]1C5 [MORPHINE] |  |  |  |  |  |  | Not Active |  |  |  |  | 
5 | Cc1ccc(C(=O)NC2C(C)(C)[C@@H]3CC[C@@]2(C)C3)cc1S(=O)(=O)N1CCOCC1 (some centres not stated) | 31 | 3.9 | 130 |  |  | 6.6 |  |  |  |  |  | 
6 | Cc1ccc(C(=O)NC2C(C)(C)[C@@H]3CC[C@@]2(C)C3)cc1CN1CCOCC1 (some centres not stated) | 58 | 19 | 1100 |  |  | 42 |  |  |  |  |  | 
7 | Cc1ccc(C(=O)NC2C(C)(C)[C@@H]3CC[C@@]2(C)C3)cc1CCN1CCOCC1 (some centres not stated) | 31 | 45 | 1400 |  |  | 64 |  |  |  |  |  | 
8 | CCC(C)(C)C(=O)Nc1ccc(C)c(CN2CCOCC2)c1 |  | 120 |  | 56 | 29 | 110 |  | 4 |  |  |  | 
9 | Cc1c(CN2CCOCC2)cc(NC(=O)C2CCCCC2C)cc1C(F)(F)F (configuration not stated) | 6.5 | 17 | 110 | 2 | 2 | 42 |  |  |  |  |  | 
10 | Cc1ccc(C(=O)NC2C(C)(C)[C@@H]3CC[C@@]2(C)C3)cc1C(=O)N1CCOCC1 (some centres not stated) |  | 1200 | > 5000 |  | 26 |  |  |  |  |  |  | 
11 | Cc1ccc(NC(=O)C(C)(C(F)(F)F)C(F)(F)F)cc1CN1CCOCC1 | 390 | 16 | 6300 | 42 | 0.9 | 14 |  |  |  |  |  | 
12 | CC(C(=O)Nc1ccc2c(c1)C(N1CCOCC1)CCC2)(C(F)(F)F)C(F)(F)F (single isomer, unassigned) |  | 2.3 | 1300 |  |  | 3.6 |  |  |  |  |  | 
13 | Cc1cc(C)c(NC(=O)C2CCCCC2C)cc1CN1CCOCC1 (configuration not stated) |  | 440 |  | 49 | 67 | 590 |  | 14 |  |  |  | 
14 | CC(C(=O)Nc1ccc2c(c1)C(N1CCOCC1)CCC2)(C(F)(F)F)C(F)(F)F (stereo in doubt; 43) |  | 10 | 3400 |  |  | 41 |  |  |  |  |  | 
15 | Cc1ccc(C(=O)NC2C3(C)CCC(C3)C2(C)C)cc1CC(=O)N1CCOCC1 (configuration not stated) | 5.6 | 700 | 3900 |  |  |  |  |  |  |  |  | 
16 | Cc1ccc(C(=O)NC2C(C)(C)[C@@H]3CC[C@@]2(C)C3)cc1N1CCOCC1 (some centres not stated) | 30 | 300 | 9000 |  |  |  |  |  |  |  |  | 
17 | Cc1cc(NC(=O)C(C)(C(F)(F)F)C(F)(F)F)cc(CN2CCOCC2)c1C | 190 | 2.7 | 500 | 31 | 3.1 | 5.5 |  |  | Active | Non-toxic; also recorded: Not Active | inactive | Active
18 | Cc1cc(F)c(NC(=O)C2CCCCC2C)cc1CN1CCOCC1 (configuration not stated) |  | 37 |  | 36 | 15 | 49 |  | 31 |  |  |  | 
19 | CCC(C)(C)C(=O)Nc1cc(CN2CCOCC2)c(C)cc1C |  | 530 |  | 61 | 42 | 500 |  | 18 |  |  |  | 
20 | Cc1cc(NC(=O)C2CCCCC2C)cc(CN2CCOCC2)c1C (configuration not stated) | 63 | 8.6 | 540 | 32 | 1 | 21 |  |  |  |  |  | 
21 | Cc1ccc(C(=O)NC2C(C)(C)[C@@H]3CC[C@@]2(C)C3)cc1CCCN1CCOCC1 (some centres not stated) | 34 | 62 | 2100 |  |  | 110 |  |  |  |  |  | 
22 | CCC(C)(C)C(=O)Nc1cc(CN2CCOCC2)c(C)cc1F |  | 120 |  | 57 | 20 | 200 |  | 10 |  |  |  | 
